# Laboratory results reported in ChEMBL document CHEMBL3286182, “4-aminoquinolone piperidine amides: noncovalent inhibitors of DprE1 with long residence time and potent antimycobacterial activity” (J Med Chem, 2014).
# Active and inactive are the calls of the source. The calls are words filed in the database; no cut-off is given here.
# Tests used:
# [1] = system: Mycobacterium tuberculosis; assay: Antimycobacterial activity against Mycobacterium tuberculosis H37Rv after 5 days by standard microdilution method; type: functional; conditions: 120 h
# [2] = system: Mycobacterium tuberculosis; assay: Antimycobacterial activity against Mycobacterium tuberculosis H37Rv under hypoxic condition after 6 days by resazurin assay; type: functional; conditions: 144 h
# [3] = system: Mycobacterium tuberculosis; assay: Antimycobacterial activity against Mycobacterium tuberculosis H37Rv at >MIC after 21 to 28 days; type: functional
# [4] = Cytotoxicity against human A549 cells after 72 hrs by resazurin based fluorescence assay; type: cell-based; conditions: read-out: MIC
# Outline: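 Cytotoxicity read as MMIC, the MIC on the A549 cell line.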
# [5] = Solubility of the compound in 0.1 M phosphate buffer at pH 7.4 after 24 hrs by UV and MS analysis; type: physicochemical
# [6] = Octanol-water partition coefficient, log D of the compound by shake-flask method; type: physicochemical
# [7] = Fraction unbound in human plasma at 20 uM after 18 hrs by equilibrium dialysis method; type: ADME, cell-free
# [8] = Intrinsic clearance in human liver microsomes at 1 uM up to 30 mins by LC-MS/MS analysis; type: ADME; conditions: read-out: CLH
# [9] = Intrinsic clearance in rat cryopreserved hepatocytes assessed per 10^6 cells at 1 uM up to 120 mins by LC-MS/MS analysis; type: ADME, cell-based, Hepatocyte; conditions: read-out: CLH
# [10] = Permeability of the compound from apical to basolateral side in human Caco2 cells; type: ADME, cell-based; conditions: Caco-2, read-out: permeability
# [11] = Permeability of the compound from basolateral to apical side in human Caco2 cells; type: ADME, cell-based; conditions: Caco-2, read-out: permeability
# [12] = target: Voltage-gated inwardly rectifying potassium channel KCNH2 (Homo sapiens, UniProt Q12809); assay: Inhibition of human ERG by medium-throughput electrophysiology
# Cytochrome P450 3A4 = Cytochrome P450 3A4 (Homo sapiens, UniProt P08684); assay: Inhibition of CYP3A4 (unknown origin); type: ADME
# Outline: (§1)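 CYP inhibition IC50 measured on isoforms CYP3A4, CYP2D6, CYP2C9, CYP2C19 and CYP1A2.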
# Cytochrome P450 2D6 = Cytochrome P450 2D6 (Homo sapiens, UniProt P10635); assay: Inhibition of CYP2D6 (unknown origin); type: ADME; outline: as §1
# Cytochrome P450 2C9 = Cytochrome P450 2C9 (Homo sapiens, UniProt P11712); assay: Inhibition of CYP2C9 (unknown origin); type: ADME; outline: as §1
# Cytochrome P450 2C19 = Cytochrome P450 2C19 (Homo sapiens, UniProt P33261); assay: Inhibition of CYP2C19 (unknown origin); type: ADME; outline: as §1
# Cytochrome P450 1A2 = target: T1, Cytochrome P450 1A2 (Homo sapiens, UniProt P05177); assay: Inhibition of CYP1A2 (unknown origin); type: ADME; outline: as §1
# T1 sequence (P05177 whole entry): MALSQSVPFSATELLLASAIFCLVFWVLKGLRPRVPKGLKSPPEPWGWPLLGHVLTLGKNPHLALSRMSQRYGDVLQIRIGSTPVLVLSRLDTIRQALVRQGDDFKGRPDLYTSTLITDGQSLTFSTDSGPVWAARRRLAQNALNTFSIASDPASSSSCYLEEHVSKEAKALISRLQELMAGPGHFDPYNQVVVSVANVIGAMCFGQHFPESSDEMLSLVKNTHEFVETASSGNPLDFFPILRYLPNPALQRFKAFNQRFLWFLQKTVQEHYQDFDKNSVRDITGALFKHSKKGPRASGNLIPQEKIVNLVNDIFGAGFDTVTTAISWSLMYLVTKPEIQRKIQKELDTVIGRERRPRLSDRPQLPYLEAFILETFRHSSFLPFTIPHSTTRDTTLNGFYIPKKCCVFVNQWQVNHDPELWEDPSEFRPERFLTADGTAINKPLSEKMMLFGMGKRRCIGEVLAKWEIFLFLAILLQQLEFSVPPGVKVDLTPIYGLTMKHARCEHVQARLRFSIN
# Mu-type opioid receptor = Mu-type opioid receptor (Homo sapiens, UniProt P35372); assay: Inhibition of mu opioid receptor (unknown origin)
# Outline: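 Secondary pharmacology panel of binding, enzyme and functional assays covering 24 molecular targets. Activity recorded as a defined Ki/IC50/EC50.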
# [13] = system: Mycobacterium tuberculosis; assay: Antimycobacterial activity against Mycobacterium tuberculosis over expressing DprE1 after 5 days by standard microdilution method; type: functional; conditions: 120 h
# [14] = system: Mycobacterium tuberculosis; assay: Antimycobacterial activity against Mycobacterium tuberculosis over expressing InhA after 5 days by standard microdilution method; type: functional; conditions: 120 h
# [15] = system: Mycobacterium tuberculosis; assay: Antimycobacterial activity against Mycobacterium tuberculosis over expressing TopA after 5 days by standard microdilution method; type: functional; conditions: 120 h
# [16] = system: Mycobacterium tuberculosis; assay: Antimycobacterial activity against Mycobacterium tuberculosis over expressing PimA after 5 days by standard microdilution method; type: functional; conditions: 120 h
# [17] = Inhibition of Mycobacterium smegmatis recombinant DprE1 using farnesylphosphoryl-beta-D-ribofuranose as substrate assessed as conversion of amplex red to resorufin after 30 mins; design: species or system Mycolicibacterium smegmatis
# Outline: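 Msm DprE1 (thioredoxin-6His fusion of Msm Rv3790) at 75 nM, preincubated 30 min with 10 μM FAD. Buffer: 50 mM glycylglycine pH 8.5, 200 mM potassium glutamate, 0.002% Brij-35, 2% DMSO, 25 °C. Started with 300 μM farnesylphosphoryl-β-D-ribofuranose, 0.01 mg/mL HRP and 50 μM Amplex Red.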
# [18] = system: Mycolicibacterium smegmatis; assay: Binding affinity to Mycobacterium smegmatis recombinant DprE1 assessed as dissociation constant
# Outline: (§2)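 Progress curves (fluorescence vs time) recorded at several inhibitor concentrations with 75 nM Msm DprE1 in the FAD/HRP/Amplex Red coupled assay, pH 8.5, 25 °C. A single-step reversible slow-binding model was fitted globally, with vs and vi fitted per concentration and koff and Kiapp shared. Half-life and residence time were derived from koff.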
# [19] = system: Mycolicibacterium smegmatis; assay: Binding affinity to Mycobacterium smegmatis recombinant DprE1 assessed as half life; outline: as §2
# [20] = system: Mycolicibacterium smegmatis; assay: Binding affinity to Mycobacterium smegmatis recombinant DprE1 assessed as residence time; outline: as §2
# Staphylococcus aureus = assay: Antimicrobial activity against Staphylococcus aureus ARC517 at 100 uM; type: functional, organism-based
# Outline: (§3)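 Nonmycobacterial panel of Candida albicans, Gram-negative and Gram-positive pathogens.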
# Streptococcus pneumoniae = assay: Antimicrobial activity against Streptococcus pneumoniae ARC548 at 100 uM; type: functional, organism-based; outline: as §3
# Haemophilus influenzae [21] = assay: Antimicrobial activity against Haemophilus influenzae ARC446 at 100 uM; type: functional, organism-based; outline: as §3
# Haemophilus influenzae [22] = assay: Antimicrobial activity against Haemophilus influenzae ARC158 at 100 uM; type: functional, organism-based; outline: as §3
# Escherichia coli [23] = assay: Antimicrobial activity against Escherichia coli ARC523 at 100 uM; type: functional, organism-based; outline: as §3
# Escherichia coli [24] = assay: Antimicrobial activity against Escherichia coli ARC524 at 100 uM; type: functional, organism-based; outline: as §3
# Pseudomonas aeruginosa [25] = assay: Antimicrobial activity against Pseudomonas aeruginosa ARC545 at 100 uM; type: functional, organism-based; outline: as §3
# Pseudomonas aeruginosa [26] = assay: Antimicrobial activity against Pseudomonas aeruginosa ARC546 at 100 uM; type: functional, organism-based; outline: as §3
# Klebsiella pneumoniae = assay: Antimicrobial activity against Klebsiella pneumoniae ARC1865 at 100 uM; type: functional, organism-based; outline: as §3
# [27] = system: Mycolicibacterium smegmatis; assay: Antimicrobial activity against Mycobacterium smegmatis ATCC 607 at 100 uM; type: functional, organism-based
# [28] = system: Mycolicibacterium smegmatis; assay: Antimicrobial activity against Mycobacterium smegmatis mc2155 at 100 uM; type: functional, organism-based; conditions: str. MC2 155
# Candida albicans = assay: Antimicrobial activity against Candida albicans ARC527 at 100 uM; type: functional, organism-based; outline: as §3
# [29] = Inhibition of Mycobacterium smegmatis DprE1 Y321H mutant using farnesylphosphoryl-beta-D-ribofuranose as substrate assessed as conversion of amplex red to resorufin after 30 mins; design: species or system Mycolicibacterium smegmatis
# Outline: (§4)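 Recombinant M. smegmatis DprE1 (thioredoxin-6His fusion), wild type or Y321H, 75 nM. Enzyme was preincubated 30 min in FAD assay mix: 50 mM glycylglycine pH 8.5, 200 mM potassium glutamate, 10 μM FAD, 0.002% Brij-35, 2% DMSO. Reaction was started with 300 μM farnesylphosphoryl-β-D-ribofuranose, 0.01 mg/mL HRP and 50 μM amplex red at 25 °C.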
# [30] = system: Mycolicibacterium smegmatis; assay: Ratio of IC50 for Mycobacterium smegmatis DprE1 Y321H mutant to IC50 for Mycobacterium smegmatis recombinant wild type DprE1; outline: as §4
# [31] = system: Mycolicibacterium smegmatis; assay: Time dependent inhibition of Mycobacterium smegmatis recombinant DprE1 using farnesylphosphoryl-beta-D-ribofuranose as substrate assessed as conversion of amplex red to resorufin at 4.6 to 3333 nM
# Outline: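 Coupled fluorescence assay at 25 °C with 75 nM recombinant Msm DprE1 (wild type or Y321H) in 50 mM glycylglycine pH 8.5, 200 mM potassium glutamate, 10 μM FAD, 0.002% Brij-35, 2% DMSO. Enzyme preincubated 30 min, then started with 300 μM FPR, HRP and 50 μM Amplex Red. Progress curves followed over 0−40 min, with background subtracted.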
# [32] = system: Mycobacterium tuberculosis; assay: Antimycobacterial activity against Mycobacterium tuberculosis H37Rv infected in human THP1 cells after 7 days; type: functional, organism-based; conditions: THP-1
# [33] = system: Mycobacterium tuberculosis; assay: Antimycobacterial activity against Mycobacterium tuberculosis expressing GFP assessed as reduction of bacterial growth rate at 30 uM after 5 to 7 days; type: functional, organism-based
# Outline: (§5)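 GFP-expressing Mtb was grown several days in a microfluidic device with 7H9 flow medium. Compound at 30 μM was then flowed in from t = 118 h to t = 284 h, then washed out. Phase and GFP time-lapse images were taken at 1 h intervals to follow growth rate, morphology and lysis of single cells and microcolonies.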
# [34] = system: Mycobacterium tuberculosis; assay: Antimycobacterial activity against Mycobacterium tuberculosis expressing GFP assessed as bacterial lysis at 30 uM after 5 to 7 days measured after drug washout; type: functional, organism-based; outline: as §5
# [35] = system: Mycobacterium tuberculosis; assay: Antimycobacterial activity against Mycobacterium tuberculosis expressing GFP assessed as change bacterial morphology at 30 uM after 5 to 7 days; type: functional, organism-based; outline: as §5
# Chain of Cytochrome P450 2C9 (P11712 whole entry): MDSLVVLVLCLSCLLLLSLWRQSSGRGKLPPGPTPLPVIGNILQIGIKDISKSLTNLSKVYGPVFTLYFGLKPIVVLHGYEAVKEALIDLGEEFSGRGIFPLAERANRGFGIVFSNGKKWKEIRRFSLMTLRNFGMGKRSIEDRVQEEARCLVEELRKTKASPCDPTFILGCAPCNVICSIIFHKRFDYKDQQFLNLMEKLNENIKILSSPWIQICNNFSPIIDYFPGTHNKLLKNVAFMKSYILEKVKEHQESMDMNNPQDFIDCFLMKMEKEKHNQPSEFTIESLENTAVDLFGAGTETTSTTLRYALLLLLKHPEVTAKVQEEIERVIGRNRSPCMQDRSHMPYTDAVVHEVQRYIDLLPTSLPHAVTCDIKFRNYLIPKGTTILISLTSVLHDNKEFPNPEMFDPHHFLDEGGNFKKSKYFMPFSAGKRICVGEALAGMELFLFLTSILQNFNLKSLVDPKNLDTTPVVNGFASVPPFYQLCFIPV
# Chain of Cytochrome P450 2C19 (P33261 whole entry): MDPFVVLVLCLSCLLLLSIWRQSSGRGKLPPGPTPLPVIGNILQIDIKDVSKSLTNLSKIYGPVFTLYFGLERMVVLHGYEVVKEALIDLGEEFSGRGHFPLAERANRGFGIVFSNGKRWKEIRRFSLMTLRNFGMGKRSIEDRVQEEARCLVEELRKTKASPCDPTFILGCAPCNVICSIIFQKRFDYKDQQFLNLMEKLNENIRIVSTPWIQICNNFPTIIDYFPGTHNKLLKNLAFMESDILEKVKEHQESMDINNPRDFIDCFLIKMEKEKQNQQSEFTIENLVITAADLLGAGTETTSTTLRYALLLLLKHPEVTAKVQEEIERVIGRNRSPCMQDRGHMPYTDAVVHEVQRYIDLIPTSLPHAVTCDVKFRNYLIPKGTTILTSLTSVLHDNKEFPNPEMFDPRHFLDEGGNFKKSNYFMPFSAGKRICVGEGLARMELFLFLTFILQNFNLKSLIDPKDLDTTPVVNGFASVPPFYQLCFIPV
# Chain of Cytochrome P450 3A4 (P08684 whole entry, canonical isoform): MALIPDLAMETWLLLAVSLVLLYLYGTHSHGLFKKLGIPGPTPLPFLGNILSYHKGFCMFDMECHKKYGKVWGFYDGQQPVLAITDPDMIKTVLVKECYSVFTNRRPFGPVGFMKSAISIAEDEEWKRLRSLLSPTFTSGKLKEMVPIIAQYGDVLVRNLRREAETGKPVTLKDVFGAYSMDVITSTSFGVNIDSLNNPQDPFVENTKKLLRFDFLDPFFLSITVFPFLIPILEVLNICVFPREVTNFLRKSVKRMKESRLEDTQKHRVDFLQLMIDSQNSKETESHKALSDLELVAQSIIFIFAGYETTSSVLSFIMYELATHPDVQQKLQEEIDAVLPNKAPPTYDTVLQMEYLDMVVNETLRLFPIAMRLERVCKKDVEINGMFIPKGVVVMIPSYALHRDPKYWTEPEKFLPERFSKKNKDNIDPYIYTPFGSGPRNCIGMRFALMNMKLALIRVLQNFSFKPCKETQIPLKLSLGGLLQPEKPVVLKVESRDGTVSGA
# Chain of Cytochrome P450 2D6 (P10635 whole entry): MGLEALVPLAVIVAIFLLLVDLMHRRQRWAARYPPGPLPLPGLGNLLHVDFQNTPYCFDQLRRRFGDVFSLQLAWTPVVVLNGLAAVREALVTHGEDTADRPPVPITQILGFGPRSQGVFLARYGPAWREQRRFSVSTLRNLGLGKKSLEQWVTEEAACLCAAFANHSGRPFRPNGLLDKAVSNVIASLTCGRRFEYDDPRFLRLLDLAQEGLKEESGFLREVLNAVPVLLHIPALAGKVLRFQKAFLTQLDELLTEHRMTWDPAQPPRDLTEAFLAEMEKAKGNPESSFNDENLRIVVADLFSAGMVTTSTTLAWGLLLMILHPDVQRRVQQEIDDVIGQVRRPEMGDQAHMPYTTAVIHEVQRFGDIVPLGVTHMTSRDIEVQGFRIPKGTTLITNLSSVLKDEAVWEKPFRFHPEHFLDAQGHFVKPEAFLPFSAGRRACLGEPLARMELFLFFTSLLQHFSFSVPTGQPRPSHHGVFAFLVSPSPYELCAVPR
# Chain of Mu-type opioid receptor (P35372 whole entry): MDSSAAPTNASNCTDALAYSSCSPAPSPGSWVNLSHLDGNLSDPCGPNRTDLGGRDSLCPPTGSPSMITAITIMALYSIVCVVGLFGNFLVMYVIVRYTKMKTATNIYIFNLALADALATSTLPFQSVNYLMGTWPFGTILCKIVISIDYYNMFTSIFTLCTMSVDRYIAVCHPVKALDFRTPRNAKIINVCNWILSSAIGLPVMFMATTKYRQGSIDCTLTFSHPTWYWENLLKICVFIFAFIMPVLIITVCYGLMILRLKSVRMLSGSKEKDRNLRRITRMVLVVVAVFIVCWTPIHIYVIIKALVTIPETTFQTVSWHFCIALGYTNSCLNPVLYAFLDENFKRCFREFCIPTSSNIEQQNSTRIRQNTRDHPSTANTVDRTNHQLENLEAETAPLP
# Chain of Voltage-gated inwardly rectifying potassium channel KCNH2 (Q12809 whole entry): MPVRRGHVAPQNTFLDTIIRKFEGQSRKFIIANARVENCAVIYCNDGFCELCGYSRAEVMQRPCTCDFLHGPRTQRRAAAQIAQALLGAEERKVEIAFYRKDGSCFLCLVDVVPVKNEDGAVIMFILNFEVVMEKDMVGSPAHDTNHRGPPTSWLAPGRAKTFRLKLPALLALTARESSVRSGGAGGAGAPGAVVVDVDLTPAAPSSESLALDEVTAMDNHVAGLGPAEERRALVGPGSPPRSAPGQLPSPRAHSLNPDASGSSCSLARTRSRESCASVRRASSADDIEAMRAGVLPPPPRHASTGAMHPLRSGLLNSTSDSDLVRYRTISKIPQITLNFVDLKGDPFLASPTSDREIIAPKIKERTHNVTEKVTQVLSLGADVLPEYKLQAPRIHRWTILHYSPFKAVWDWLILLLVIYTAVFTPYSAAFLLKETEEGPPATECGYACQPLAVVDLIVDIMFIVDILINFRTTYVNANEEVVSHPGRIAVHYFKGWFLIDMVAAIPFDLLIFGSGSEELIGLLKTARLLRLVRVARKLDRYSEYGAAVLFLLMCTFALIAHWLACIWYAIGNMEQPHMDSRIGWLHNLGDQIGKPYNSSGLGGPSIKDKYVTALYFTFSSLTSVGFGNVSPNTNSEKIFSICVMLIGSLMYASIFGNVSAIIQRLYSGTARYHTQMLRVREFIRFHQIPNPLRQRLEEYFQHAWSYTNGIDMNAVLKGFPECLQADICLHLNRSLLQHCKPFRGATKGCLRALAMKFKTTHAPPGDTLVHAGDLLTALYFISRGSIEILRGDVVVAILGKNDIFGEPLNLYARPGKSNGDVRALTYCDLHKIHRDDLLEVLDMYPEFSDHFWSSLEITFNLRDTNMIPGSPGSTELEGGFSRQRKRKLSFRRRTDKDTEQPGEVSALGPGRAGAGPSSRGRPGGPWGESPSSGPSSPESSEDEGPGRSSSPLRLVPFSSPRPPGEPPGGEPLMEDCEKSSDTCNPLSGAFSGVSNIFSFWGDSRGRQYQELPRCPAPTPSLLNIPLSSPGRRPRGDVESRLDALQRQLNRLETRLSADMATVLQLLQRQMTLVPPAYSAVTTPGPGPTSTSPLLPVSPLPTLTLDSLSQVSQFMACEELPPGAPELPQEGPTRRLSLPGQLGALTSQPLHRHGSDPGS
structure (smiles),measurement,setting,value
Cn1ncc(C(=O)N2CCC(Nc3cc(=O)[nH]c4ccccc34)CC2)c1Cl,MIC,[1],6.25 µM
same,IC80,[2],> 100 µM
same,MBC,[3],6.3 µM
same,MCC at 72 h,[4],> 200 µM
same,solubility at 24 h,[5],255 µM
same,logD,[6],1.6
same,"fraction unbound at 18 h, 20 µM",[7],0.3
same,microsomal CLint at 1 µM,[8],< 4 µL/min/mg
same,hepatocyte CLint at 1 µM,[9],1.5 µL/min/1e6 cells
same,Papp A→B,[10],0.5 ×10⁻⁶ cm/s
same,Papp B→A,[11],14 ×10⁻⁶ cm/s
same,IC50,[12],> 100 µM
same,INH,Cytochrome P450 3A4,> 30 µM
same,INH,Cytochrome P450 2D6,> 30 µM
same,INH,Cytochrome P450 2C9,> 30 µM
same,INH,Cytochrome P450 2C19,> 30 µM
same,INH,Cytochrome P450 1A2,> 30 µM
same,IC50,Mu-type opioid receptor,21.9 µM
same,MIC,[13],> 100 µM
same,MIC,[14],6.3 µM
same,MIC,[15],3.1 µM
same,MIC,[16],3.1 µM
same,IC50,[17],0.15 µM
same,Kdiss,[18],0.00016 s⁻¹
same,T1/2,[19],1.2 h
same,TIME,[20],1.73 h
same,Activity,Staphylococcus aureus,inactive
same,Activity,Streptococcus pneumoniae,inactive
same,Activity,Haemophilus influenzae [21],inactive
same,Activity,Haemophilus influenzae [22],inactive
same,Activity,Escherichia coli [23],inactive
same,Activity,Escherichia coli [24],inactive
same,Activity,Pseudomonas aeruginosa [25],inactive
same,Activity,Pseudomonas aeruginosa [26],inactive
same,Activity,Klebsiella pneumoniae,inactive
same,Activity,[27],inactive
same,Activity,[28],inactive
same,Activity,Candida albicans,inactive
same,IC50,[29],> 10 µM
same,fold change (FC),[30],> 63
Cn1ncc(C(=O)N2CCC(Nc3cc(=O)[nH]c4ccc(F)cc34)CC2)c1Cl,MIC,[1],1.56 µM
same,IC80,[2],> 100 µM
same,MBC,[3],3.1 µM
same,MCC at 72 h,[4],> 200 µM
same,solubility at 24 h,[5],105 µM
same,logD,[6],2
same,"fraction unbound at 18 h, 20 µM",[7],0.4
same,microsomal CLint at 1 µM,[8],< 4.8 µL/min/mg
same,hepatocyte CLint at 1 µM,[9],5.6 µL/min/1e6 cells
same,Papp A→B,[10],0.6 ×10⁻⁶ cm/s
same,Papp B→A,[11],13 ×10⁻⁶ cm/s
same,INH,Cytochrome P450 3A4,> 30 µM
same,INH,Cytochrome P450 2D6,> 30 µM
same,INH,Cytochrome P450 2C9,> 30 µM
same,INH,Cytochrome P450 2C19,> 30 µM
same,INH,Cytochrome P450 1A2,> 30 µM
same,MIC,[13],100 µM
same,MIC,[14],1.6 µM
same,MIC,[15],0.8 µM
same,MIC,[16],1.6 µM
same,inhibition,[31],Active
same,IC50,[17],0.005 µM
same,Kdiss,[18],0.00012 s⁻¹
same,T1/2,[19],1.38 h
same,TIME,[20],1.98 h
same,Activity,[32],Active
same,Activity,[33],Active
same,Activity,[34],Active
same,Activity,[35],Active
same,Activity,Staphylococcus aureus,inactive
same,Activity,Streptococcus pneumoniae,inactive
same,Activity,Haemophilus influenzae [21],inactive
same,Activity,Haemophilus influenzae [22],inactive
same,Activity,Escherichia coli [23],inactive
same,Activity,Escherichia coli [24],inactive
same,Activity,Pseudomonas aeruginosa [25],inactive
same,Activity,Pseudomonas aeruginosa [26],inactive
same,Activity,Klebsiella pneumoniae,inactive
same,Activity,[27],inactive
same,Activity,[28],inactive
same,Activity,Candida albicans,inactive
same,IC50,[29],9.47 µM
same,fold change (FC),[30],111
